Series [1] in a line: Binding affinity to P-gp assessed as increase in basal protein activity at 0.05 uM after 30 mins by spectrophotometry. Summed up: (§1)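 P-gp vesicles from DC-3F/ADX MDR cells; basal MgATP hydrolysis measured by PK/LDH-coupled NADH oxidation (PEP, NADH), with non-specific ATPase inhibitor; vesicles 5 min at 37 °C, compound added (final 0.05, 0.5, 5 µM) 5 min, MgATP then 20 min at 37 °C; A340 read twice 20 min apart; triplicate; verapamil, vinblastine, progesterone references.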

A short description of series [2]: Partition coefficient, log P of the compound. The format is physicochemical. To be noted: octanol/water.
In series [3] the test system is ATP. Put plainly: Binding affinity to ATP at 50 uM in HEPES buffer of pH 7.2 by spectrophotometry. An outline of the steps:
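UV-vis titration: compound held constant at 50 µM in HEPES pH 7.2, titrated with NaATP (from 10^-2 M stock) over 0–3 equiv; absorbance change followed; binding constant from Benesi–Hildebrand plot.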

A short description of series [4]: Binding affinity to P-gp at 5 uM after 30 mins by spectrophotometry. An outline of the steps: as §1
Series [5] can be described thus: Binding affinity to P-gp assessed as increase in basal protein activity at 5 uM after 30 mins by spectrophotometry. An outline of the steps:
as §1

A short description of series [6]: Binding affinity to P-gp assessed as increase in basal protein activity at 0.5 uM after 30 mins by spectrophotometry. Summed up:
as §1

Series [7] can be described thus: Binding affinity to Mg2+ at 100 uM in HEPES buffer of pH 7.2 by spectrophotometry. Summed up:
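Compound at 10^-4 M in 10^-2 M HEPES pH 7.2 titrated with Mg²⁺ (0–0.5 × 10^-4 M); absorbance changes at 270–310, 390–415 and 320–340 nm monitored; binding constant by Benesi–Hildebrand equation.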

Series [8] in a line: Binding affinity to P-gp at 0.5 uM after 30 mins by spectrophotometry. An outline of the steps:
as §1

Series [9] in a line: Binding affinity to P-gp at 0.05 uM after 30 mins by spectrophotometry. An outline of the steps: as §1
The subject of series [10] is Candida albicans. Put plainly: Antifungal activity at Candida albicans CAI4 after 48 hrs by ELISA. To be noted: CAI4, 48 h. Type of series: functional. Summed up: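 Broth microdilution; CAI4 streaked on YEPD, 30 °C 24 h; compounds serially diluted twofold in YEPD, solvent diluted alongside; growth control column; 30 °C 48 h; OD600 on plate reader; MIC80 = concentration giving 80% growth inhibition vs no-compound growth.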
In general terms: In an ELISA, binding on a coated surface is turned into a signal by an enzyme label.

Structures are written as SMILES. Values after ≈ are worked out from the molar mass of the structure shown. Active and inactive are the calls of the source. The calls are words filed in the database; no cut-off is given here.

Here are results for 13 molecules from ChEMBL document CHEMBL1166014, “Targeting efflux pumps-In vitro investigations with acridone derivatives and identification of a lead molecule for MDR modulation” (Bioorg Med Chem, 2010).

For orientation: logP means a log measure of how a compound divides between an organic and an aqueous phase. A low value points to lower lipophilicity. Regarding `O=C(O)c1cccc2c(=O)c3ccccc3n(CC(O)CN3CCOCC3)c12` (stereo not given), the Activity was found to be 63% in series [1], 166% in [5] and 100% in series [6]. The log partition coefficient (logP) in [2] came out at 0.6. For the same molecule, the Ka result in series [3] is “inactive”. For the same molecule, the RBA turned out to be 2.66 in [4], 2 in [8] and 1.63 in series [9]. This molecule also registered a Ka in series [7] of 3.82 ×10⁵ /M.
Usually MIC80 stands for the lowest concentration that inhibits either 80% of growth or 80% of the strains tested, depending on the study. Lower therefore signals higher susceptibility. In series [10], `CCN(CC)CC(O)Cn1c2ccccc2c(=O)c2cccc(Cl)c21` (stereo not given) displayed an MIC80 of 1500 µg/mL (≈ 4.18 mM). Moreover, the Ka in [3] is 7.9 ×10⁵ /M; in [7], 0.39 ×10⁵ /M.
As for `COc1ccc(CCN(C)CCCC(C#N)(c2ccc(OC)c(OC)c2)C(C)C)cc1OC` (stereo not given), the RBA was 2.8 in series [4], 2.01 in [8] and 1.11 in series [9].
`CC(C)N(CC(O)Cn1c2ccccc2c(=O)c2cccc(Cl)c21)C(C)C` (stereo not given) came in with an MIC80 in series [10] of over 3000 µg/mL. Besides, the results for the Ka in series [3] and in [7] were 1.42 ×10⁵ /M and 2.2 ×10⁵ /M, respectively.
Regarding `O=C(O)c1cccc2c(=O)c3ccccc3n(CC(O)CN3CCCCC3)c12` (stereo not given), the Activity was found to be 57% in [1], 144% in series [5] and 66% in [6]. Also, the Ka result in series [3] is “inactive”. The RBA in series [4] amounted to 2.44; in series [8], 1.66; in series [9], 1.57. The Ka in series [7] was 19.7 ×10⁵ /M.
In turn, `O=c1c2ccccc2n(CC(O)CN2CCOCC2)c2c(Cl)cccc12` (stereo not given) displayed an MIC80 in series [10] of over 3000 µg/mL. Besides, the Ka in series [3] is 4.08 ×10⁵ /M; in series [7], 17.1 ×10⁵ /M.
In the same order, the values of `O=c1c2ccccc2n(CC(O)CN2CCC(N3CCCCC3)CC2)c2c(Cl)cccc12` (stereo not given) are over 3000 µg/mL, 11 ×10⁵ /M and 18.6 ×10⁵ /M.
Turning to `O=c1c2ccccc2n(CC(O)CN2CCCCC2)c2c(Cl)cccc12` (stereo not given), the MIC80 in series [10] is over 3000 µg/mL. Also, the Ka in series [3] is 5 ×10⁵ /M; in series [7], 1.48 ×10⁵ /M.
`CC(C)N(CC(O)Cn1c2ccccc2c(=O)c2cccc(C(=O)O)c21)C(C)C` (stereo not given): the Activity in series [1] came to 53%; in [5], 105%; in series [6] it was 60%. In [3], the Ka entry is “inactive”. The results for the RBA in series [4], in series [8] and in series [9] were 2.05, 1.6 and 1.53, respectively. This molecule yielded a Ka in [7] of 2 ×10⁵ /M.
As to `CCN(CC)CC(O)Cn1c2ccccc2c(=O)c2cccc(C(=O)O)c21` (stereo not given), the results for the Activity in [1], in [5] and in [6] were 65%, 112% and 70%, respectively. Also, the Ka result in series [3] was “inactive”. The RBA in [4] came to 2.12; in series [8] it was 1.7; in series [9], 1.65. For the same molecule, in series [7], the Ka worked out at 7.74 ×10⁵ /M.
Turning to `O=c1c2ccccc2n(CC(O)CN2CCCC2)c2c(Cl)cccc12` (stereo not given), the MIC80 in series [10] is over 3000 µg/mL. The Ka was 6.57 ×10⁵ /M in [3] and 0.95 ×10⁵ /M in series [7].
In the case of `CC[C@]1(O)C[C@@H]2CN(CCc3c([nH]c4ccccc34)[C@@](C(=O)OC)(c3cc4c(cc3OC)N(C)[C@H]3[C@@](O)(C(=O)OC)[C@H](OC(C)=O)[C@]5(CC)C=CCN6CC[C@]43[C@@H]65)C2)C1`, the RBA in [4] is 1.21; in [8], 1.37; in [9], 0.98.
In the same order, the values of `CC(=O)[C@H]1CC[C@H]2[C@@H]3CCC4=CC(=O)CC[C@]4(C)[C@H]3CC[C@]12C` are 1.42, 1.11 and 1.
